Laboratory results reported in ChEMBL document CHEMBL1154748, “4-Pyridylanilinothiazoles that selectively target von Hippel-Lindau deficient renal cell carcinoma cells by inducing autophagic cell death” (2010).
Active and inactive are the calls of the source. The rule behind the calls is not given here.

Experiments:
[1] = Growth inhibition of VHL-null human RCC4 cells after 4 days by XTT assay; type: functional; conditions: RCC4, 96 h
How it was run: (§1)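 XTT read-out: 5000 cells/well plated, vehicle or drug added next day, 4-day exposure. Then phenol red-free medium with 0.3 mg/mL XTT, 20% FCS and 2.65 μg/mL N-methyldibenzopyrazine methyl sulfate, 1-2 h at 37 °C, absorbance at 450 nm. GI50 by linear interpolation; single determinations in triplicate. Ratio is the intraexperiment RCC4-VHL GI50 / RCC4 GI50.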

RCC4 = experiment: Induction of autophagy in VHL-null human RCC4 cells assessed as intracytoplasmic vacuoles at 5 uM after 24 h
[2] = Ratio of IC50 for human RCC4-VHL cells to IC50 for VHL-null human RCC4 cells; type: functional; how it was run: as §1

Compound | GI50 [1] | Activity (RCC4) | RatioGI50 [2]
Cc1cccc(Nc2nc(-c3ccncc3C#CCO)cs2)c1 | 240 nM | Active | 11.9
Cc1cccc(Nc2nc(-c3ccncc3Cl)cs2)c1 | 2900 nM | Active | >13.8
